Measurements from ChEMBL document CHEMBL4513216, “Probing the Open Global Health Chemical Diversity Library for Multistage-Active Starting Points for Next-Generation Antimalarials” (ACS Infect Dis, 2020).

Assay: Toxicity liver stage against HepG2, at 10uM
Type: cell-based
Parameters: test concentration 10 uM, cell line HepG2-A16-CD81EGFP
Details: human, HepG2-A16-CD81EGFP cells; read-out: INHIBITION
Outline: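 Uninfected HepG2-A16-CD81EGFP cells, 3 × 10^3 per well, 1536-well, plated on prespotted compound at 10 μM final, parasite-free screening media added to match infected plates; puromycin 10 μM positive, DMSO 0.5% negative; run in parallel with 48 h PbLuc assay at 37 °C, 5% CO2; viability by CellTiter-Glo luminescence, normalized to controls.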

| SMILES | cytotoxicity at 10 µM [%] |
| --- | --- |
| Cn1nc(Br)nc1Sc1ccccc1NC(=O)C1CC1 | 3.62 |
| COc1nn(C)cc1C(=O)N1CCC(c2nnc(C(C)C)o2)CC1 | 13.5 |
| O=C(NCc1c(F)cccc1F)C1CN(C(=O)c2cnccn2)C1 | -12.2 |
| CCOC(=O)CNC(=O)C1CN(C(=O)c2cnccn2)C1 | 2.63 |
| O=C(Cc1cccs1)NCC1(O)CCc2ccccc2C1 (stereo not given) | -10.1 |
| O=C(C1CCN(c2nc3nc[nH]c(=O)c3s2)CC1)N1CCCCC1 | -5.55 |
| CN1[C@H](Cn2cccn2)C[C@@H]2CN(C(=O)Cc3cccs3)CC[C@@H]21 | 9.58 |
| O=C1CC2(CCCCN2C(=O)c2ccsc2)CN1CC1CC1 (stereo not given) | 2.84 |
| NC(=O)CN1CCCC(c2ccnc(Nc3ncccn3)c2)C1 (stereo not given) | 10.1 |
| Cc1cc(C)nc(N2CCC(c3noc(C)n3)CC2)n1 | -9.08 |
| CC(=O)Nc1nc(C2CN(C(=O)C3CCC3)C2)cs1 | -21.9 |
| CCC(=O)N1CCC2(CC1)CNC(=O)c1cc(C)ccc1O2 | -20 |
| Cc1nc(Nc2ncccn2)cc(C2CN(C(=O)c3cccnc3)C2)n1 | 4.42 |
| O=C(c1cccs1)N1CCc2c(nc(N3CCCCC3)[nH]c2=O)C1 | -14.5 |
| Cc1ccc(CN2CCCC(c3nn(C)c4nccnc34)C2)s1 (stereo not given) | -10.6 |
| CC(C)C(=O)N1Cc2ccccc2CC2(CCCN2C)C1 (stereo not given) | 4.51 |
| COc1cc(C(=O)O)ccc1OCC(=O)NCCc1ccccc1 | -10.6 |
| COC(=O)c1sc(C(NC(=O)c2ccccc2)C2CC2)nc1C (stereo not given) | 0.0726 |
| Cc1nn(C)c(C)c1C1COCCN1C(=O)CSC(C)(C)C (stereo not given) | 4.22 |
| COc1ccc(NC(=O)N2CCC(c3nnc[nH]3)CC2)cc1C | 15.8 |
| COCCn1cc(C(=O)N2CCCC2c2noc(C)n2)ccc1=O (stereo not given) | -9.8 |
| Cc1ccc(NC(C)C(=O)N(C)Cc2cccc(F)c2)cc1C(N)=O (stereo not given) | 11.4 |
| CN(C(=O)CCc1ccsc1)S(C)(=O)=O | 0.347 |

| SMILES | cytotoxicity at 10 µM [%] |
| --- | --- |
| Cc1cc(S(=O)(=O)NCC[S+](C)[O-])c(F)cc1F (stereo not given) | -4.23 |
| c1cnc(N2CCc3onc(CN4CCCC4)c3C2)cn1 | -3.09 |
| Cc1nnc([C@@]23CCO[C@@H]2CCN(Cc2nccs2)C3)o1 | -104 |
| COc1cc(O)ccc1CN1CCN(C2CCc3ccccc3C2)CC1 (stereo not given) | -1.33 |
| Cc1cc(N2CCCN(C(=O)CSCC3CC3)CC2)ccn1 | -1.9 |
| COc1ccc(F)c(CNC2CCCc3nc(N(C)C)ncc32)c1 (stereo not given) | 1.81 |
| O=C(NCc1cnn2cccnc12)C1CC(=O)N(Cc2cccnc2)C1 (stereo not given) | 8.21 |
| COc1ccc(OC)c(CNC2CCCc3nc(N(C)C)ncc32)c1 (stereo not given) | -11.2 |
| CNS(=O)(=O)c1ccsc1C(=O)OC | 7.54 |
| Cc1ccc(CN2CCN(C(=O)c3ccccc3O)C(C)C2=O)cc1 (stereo not given) | 6.31 |
| Cn1cccc1C1CCCCCN1C(=O)c1ccc(NC2CC2)nc1 (stereo not given) | -9.24 |
| Cc1nccn1CCCC(=O)N1CCC(Nc2cccnn2)CC1 | -17.3 |
| CCCc1nnsc1C(=O)N1CCN(CC(O)C2CC2)CC1 (stereo not given) | -7.78 |
| c1ccc(N2CC[C@H](OCC3CC3)[C@@H]2Cc2cccnc2)nc1 | 7.53 |
| CS(=O)(=O)NCc1cc(=O)n2c(n1)CN(CC1CC1)CCC2 | -104 |
| O=C1CO[C@@H]2CN(CC3CCOCC3)C[C@H]2N1CC1CC1 | 1.57 |
| CCN1Cc2ccccc2CC2(CCN(CC(=O)O)CC2)C1=O | -4.87 |
| COCCN1CCc2ncnc(OC(C)C)c2CC1 | 8.26 |
| Cc1occc1C(=O)N1CCC2(CCCN(c3ncc(F)cn3)C2)C1 (stereo not given) | -102 |
| COCC1CC2(CCN(Cc3cnn(C)c3)CC2)CN1C(C)C (stereo not given) | 2.91 |
| CC(C)N1[C@H](Cn2cncn2)C[C@@H]2CN(Cc3nccn3C)CC[C@@H]21 | -106 |
| CC(C)CS(=O)(=O)N1C[C@@H]2C[C@H](C(=O)N(C)C)[C@H](C1)O2 | 8.66 |
